Laboratory results taken from PMC2803432 (Current Chemical Genomics, 2008).
Residues, ends and D or L forms follow the SMILES beside them. No end group written: not given here.

Columns and labels:
14-3-3 proteins = settings: cited from earlier work
14-3-3γ [1] = target: T1, 14-3-3γ (Homo sapiens, UniProt P61981); test: AlphaScreen direct binding of biotin-pS259-Raf-1 to GST-14-3-3γ; settings: increasing GST-14-3-3γ and biotin-pS259-Raf-1 with both beads
T1 sequence (P61981 1-247): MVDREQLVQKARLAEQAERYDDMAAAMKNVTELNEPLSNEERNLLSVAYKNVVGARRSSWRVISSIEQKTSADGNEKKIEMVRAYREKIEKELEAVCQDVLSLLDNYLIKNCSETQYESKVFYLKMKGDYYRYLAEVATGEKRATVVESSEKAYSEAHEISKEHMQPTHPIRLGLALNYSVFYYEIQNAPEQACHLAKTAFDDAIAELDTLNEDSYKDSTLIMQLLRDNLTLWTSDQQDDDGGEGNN
Method in brief: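 Biotinylated pS259-Raf-1 peptide (LSQRSTpSTPNVHM) was titrated with purified GST-14-3-3γ; Z' runs used 100 nM peptide. Anti-GST acceptor beads were added and incubated 30 min, then streptavidin donor beads for 1.5 h. Luminescence was read under dim light. Background wells held one binding component.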

14-3-3γ [2] = target: T1, 14-3-3γ; test: AlphaScreen direct binding of GST-R18 to biotin-14-3-3γ; settings: GST-R18 5 nM to 500 nM; biotin-14-3-3γ 5 nM or 10 nM
Method in brief: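 His-14-3-3γ expressed in E. coli BL21(DE3), Ni2+-column purified, desalted, then biotinylated with sulfo-NHS-LC-biotin. GST-R18 expressed in E. coli. Anti-GST acceptor beads added, then streptavidin donor beads 30 min later. Read after 1.5 h at room temperature under dim light. Background wells held one component. Triplicate, mean ± SD.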

GST-14-3-3γ [3] = target: GST-14-3-3γ (UniProt P61981); test: AlphaScreen or HTRF
biotinylated His-14-3-3γ [4] = target: biotinylated His-14-3-3γ (UniProt P61981); test: AlphaScreen or HTRF
biotinylated His-14-3-3γ [5] = target: T2, biotinylated His-14-3-3γ (UniProt P61981 1-247, biotin (EZ-Link sulfo-NHS-LC-biotin; sites not stated)); test: AlphaScreen or HTRF
T2 sequence (looked up): T1 sequence (P61981 1-247)

GST-14-3-3γ [6] = target: T3, GST-14-3-3γ (UniProt P61981 1-247); test: AlphaScreen or HTRF
T3 sequence (looked up): T1 sequence (P61981 1-247)

## CSCC[C@H](NC(=O)[C@H](CC(N)=O)NC(=O)[C@H](C)NC(=O)[C@H](CCC(=O)O)NC(=O)[C@H](CC(C)C)NC(=O)[C@H](CC(=O)O)NC(=O)[C@H](CC(C)C)NC(=O)[C@H](Cc1c[nH]c2ccccc12)NC(=O)[C@H](CO)NC(=O)[C@H](CC(C)C)NC(=O)[C@H](CC(=O)O)NC(=O)[C@H](CCCNC(=N)N)NC(=O)[C@@H]1CCCN1C(=O)[C@@H](NC(=O)[C@H](CS)NC(=O)[C@H](Cc1c[nH]cn1)NC(=O)[C@@H]1CCCN1)C(C)C)C(=O)N[C@@H](CS)C(=O)N[C@@H](CC(C)C)C(=O)N1CCC[C@H]1C(=O)O [R18] (H-PHCVPRDLSWLDLEANMCLP-OH; N-terminus and C-terminus assumed)
14-3-3 proteins; GST fusion of R18, ref [10]
  effect of GST fusion on efficacy of R18 for 14-3-3 binding: no detectable effect on the efficacy of R18 for 14-3-3 binding
14-3-3 proteins; ref [17]
  competition with natural proteins for binding of 14-3-3 (in words): can effectively compete with other natural proteins for the binding of 14-3-3 proteins
14-3-3 proteins; unphosphorylated peptide from phage display, ref [10]
  affinity for 14-3-3 proteins (in words): exhibits a high affinity for 14-3-3 proteins

## Biotin-LSQRSTpSTPNVHM [biotin-pS259-Raf-1]
14-3-3γ [1]
  Alpha signal with increasing concentration (in words): dose-dependent increase in Alpha signal

## GST-R18: GST-tagged R18 protein-peptide fusion, purified from bacterial cells (PHCVPRDLSWLDLEANMCLP; cysteine pairing not given here; also: GST tag fused, end not given here)
14-3-3γ [2]
  Alpha signal with increasing concentration (in words): induced the robust production of Alpha signal in a dose-dependent manner

## pS967-ASK1 peptide
GST-14-3-3γ [3]
  IC50: 535 nM
Biotinylated His-14-3-3γ [4]
  IC50: 549 nM

## PHCVPRDLSWLDLEANMCLP [untagged R18 peptide]
Biotinylated His-14-3-3γ [5]
  IC50: 28 ± 1.1 nM
GST-14-3-3γ [6]
  IC50: 35.7 ± 1.1 nM
